Values joined by “and” are separate entries in the source; they are usually repeats but may differ in a detail not shown here. Identical values can stand only once. One block for each molecule: values may come before it.
What was measured:
Glutamate NMDA receptor [1] = assay: Antagonist activity of compound against rat N-methyl-D-aspartate glutamate receptor using 11 nM [3H]glycine; type: functional
Rattus norvegicus [2] = assay: Reduction of infarct in rat with proximal middle cerebral artery occlusion at total dose of 245 mg/kg after 30 min initiation (duration of effect 6 h); type: functional
Rattus norvegicus [3] = assay: Reduction of infarct in rat with proximal middle cerebral artery occlusion at total dose of 490 mg/kg after 30 min initiation (duration of effect 6 h); type: functional
Rattus norvegicus [4] = assay: Reduction of infarct in rat with proximal middle cerebral artery occlusion at total dose of 245 mg/kg after 120 min initiation (duration of effect 6 h); type: functional
Rattus norvegicus [5] = assay: Reduction of infarct in rat with proximal middle cerebral artery occlusion at total dose of 245 mg/kg after 180 min initiation (duration of effect 6 h); type: functional
Rattus norvegicus [6] = assay: Reduction of infarct in rat with proximal middle cerebral artery occlusion at total dose of 245 mg/kg after 360 min initiation (duration of effect 6 h); type: functional
Rattus norvegicus [7] = assay: Reduction of infarct in rat with proximal middle cerebral artery occlusion at total dose of 245 mg/kg after 480 min initiation (duration of effect 6 h); type: functional
Rattus norvegicus [8] = assay: Reduction of infarct in rat with proximal middle cerebral artery occlusion at total dose of 31.5 mg/kg after 30 min initiation (duration of effect 6 h); type: functional
Rattus norvegicus [9] = assay: Reduction of infarct in rat with proximal middle cerebral artery occlusion at total dose of 490 mg/kg after -15 min initiation (duration of effect 6 h); type: functional
Rattus norvegicus [10] = assay: Reduction of infarct volume in rat with distal middle cerebral artery occlusion at total dose of 135 mg/kg after 30 min of initiation (duration of effect 4 h); type: functional
Rattus norvegicus [11] = assay: Reduction of infarct volume in rat with distal middle cerebral artery occlusion at total dose of 126 mg/kg after -15 min of initiation (duration of effect 6 h); type: functional
Rattus norvegicus [12] = assay: Reduction of infarct in rat with proximal middle cerebral artery occlusion at total dose of 16 mg/kg after 30 min initiation (duration of effect 6 h); type: functional
Rattus norvegicus [13] = assay: Reduction of infarct in rat with proximal middle cerebral artery occlusion at total dose of 62 mg/kg after 30 min initiation (duration of effect 6 h); type: functional
Rattus norvegicus [14] = assay: Reduction of infarct in rat with proximal middle cerebral artery occlusion at total dose of 123 mg/kg after 30 min initiation (duration of effect 6 h); type: functional
Rattus norvegicus [15] = assay: Reduction of infarct volume in rat with distal middle cerebral artery occlusion at total dose of 245 mg/kg after -15 min of initiation (duration of effect 6 h); type: functional
Rattus norvegicus [16] = assay: Reduction of infarct volume in rat with distal middle cerebral artery occlusion at total dose of 490 mg/kg after -15 min of initiation (duration of effect 6 h); type: functional
Glutamate NMDA receptor [17] = assay: In vitro inhibitory concentration against binding of the [3H]glycine to strychnine-insensitive glycine binding sites of rat N-methyl-D-aspartate glutamate receptor; type: protein-complex assay
Rattus norvegicus [18] = species: Rattus norvegicus; assay: In vitro inhibitory concentration against glutamate stimulated accumulation of cyclic GMP in neonatal rat cerebral slices; type: functional
Mus musculus [19] = assay: In vivo effective dose of compound to protect mice from quinolinic acid seizures upon intravenous administration; type: functional
Mus musculus [20] = assay: In vivo effective dose to protect the mouse (DBA/2J) from audiogenic seizures upon intraperitoneal administration; type: functional; details: ip
Mus musculus [21] = assay: In vivo effective dose against harmaline induced cGMP elevation in mouse cerebellum upon intravenous administration; type: functional
Rattus norvegicus [22] = assay: In vivo effective dose to protect rats against maximal electroshock induced seizures upon intravenous administration; type: functional
Summary of the method: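 Maximal electroshock seizures in adult male CDF rats, compound iv, vehicle water, saline or 50 mM Tris base at 1 mL/kg.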

[23] = Half life was measured in rat following intravenous administration; type: ADME, organism-based; details: in vivo
Rattus norvegicus [24] = assay: Reduction of infarct volume in rat with distal middle cerebral artery occlusion at total dose of 52 mg/kg after 30 min of initiation (duration of effect 6 h); type: functional
Rattus norvegicus [25] = assay: Reduction of infarct volume in rat with distal middle cerebral artery occlusion at total dose of 52 mg/kg after -15 min of initiation (duration of effect 6 h); type: functional
Rattus norvegicus [26] = assay: Reduction of infarct volume in rat with proximal middle cerebral artery occlusion at total dose of 52 mg/kg after -15 min of initiation (duration of effect 6 h); type: functional
Rattus norvegicus [27] = assay: Reduction of infarct volume in rat with proximal middle cerebral artery occlusion at total dose of 52 mg/kg after 180 min of initiation (duration of effect 6 h); nd=Not determined; type: functional
Glutamate NMDA receptor [28] = assay: Antagonist activity of compound against rat N-methyl-D-aspartate glutamate receptor using [3H]glycine

IC50 (Glutamate NMDA receptor [1]): 212 nM
Structure (SMILES): O=C(O)/C(=C/c1c(C(=O)O)[nH]c2cc(Cl)cc(Cl)c12)c1ccccc1Cl

IC50 (Glutamate NMDA receptor [1]): 126 nM
Structure (SMILES): O=C(O)/C(=C/c1c(C(=O)O)[nH]c2cc(Cl)cc(Cl)c12)c1cccnc1

IC50 (Glutamate NMDA receptor [17]): 24.3 nM
IC50 (Rattus norvegicus [18]): 364 nM
half-life [23]: > 1 h
Structure (SMILES): Nc1cccc(/C(=C\c2c(C(=O)O)[nH]c3cc(Cl)cc(Cl)c23)C(=O)O)c1
Reduction (Rattus norvegicus [2]): 68% and 57% and 76% and 71%
Reduction (Rattus norvegicus [3]): 77%
Reduction (Rattus norvegicus [4]): 50%
Reduction (Rattus norvegicus [5]): 41%
Reduction (Rattus norvegicus [6]): 58% and 59%
Reduction (Rattus norvegicus [7]): 13%
Reduction (Rattus norvegicus [8]): 40%
Reduction (Rattus norvegicus [9]): 73%
Reduction (Rattus norvegicus [10]): 28%
Reduction (Rattus norvegicus [11]): 0%
Reduction (Rattus norvegicus [12]): 12%
Reduction (Rattus norvegicus [13]): 48%
Reduction (Rattus norvegicus [14]): 49%
Reduction (Rattus norvegicus [15]): 13%
Reduction (Rattus norvegicus [16]): 32%
ED50 (Mus musculus [19]): 14.9 mg/kg
ED50 (Mus musculus [20]): 10.8 mg/kg
ED50 (Mus musculus [21]): 15 mg/kg
ED50 (Rattus norvegicus [22]): 30.6 mg/kg

IC50 (Glutamate NMDA receptor [1]): 157 nM
Structure (SMILES): O=C(O)/C(=C\c1c(C(=O)O)[nH]c2cc(Cl)cc(Cl)c12)c1ccccc1

IC50 (Glutamate NMDA receptor [1]): 151 nM
Structure (SMILES): O=C(O)/C(=C/c1c(C(=O)O)[nH]c2cc(Cl)cc(Cl)c12)c1ccncc1

IC50 (Glutamate NMDA receptor [1]): 20 nM
Structure (SMILES): NC(=O)/C(=C/c1c(C(=O)O)[nH]c2cc(Cl)cc(Cl)c12)c1ccccc1

IC50 (Glutamate NMDA receptor [1]): 105 nM
Structure (SMILES): Cc1ccc(/C(=C\c2c(C(=O)O)[nH]c3cc(Cl)cc(Cl)c23)C(=O)O)cc1

IC50 (Glutamate NMDA receptor [17]): 10.9 nM
IC50 (Rattus norvegicus [18]): 282 nM
IC50 (Glutamate NMDA receptor [28]): 11 nM
Structure (SMILES): O=C(O)/C(=C/c1c(C(=O)O)[nH]c2cc(Cl)cc(Cl)c12)c1ccccc1
ED50 (Mus musculus [19]): 37 mg/kg
ED50 (Mus musculus [20]): 12.2 mg/kg
ED50 (Mus musculus [21]): 59 mg/kg
ED50 (Rattus norvegicus [22]): 29 mg/kg

IC50 (Glutamate NMDA receptor [1]): 1020 nM
Structure (SMILES): O=C(O)/C(=C/c1c(C(=O)O)[nH]c2cc(Cl)cc(Cl)c12)c1ccccn1

IC50 (Glutamate NMDA receptor [1]): 65 nM
Structure (SMILES): O=C(O)/C(=C/c1c(C(=O)O)[nH]c2cc(Cl)cc(Cl)c12)c1ccc(Cl)cc1

More lines, now with the values behind:

Structure (SMILES): O=C(NCCc1ccccc1)/C(=C/c1c(C(=O)O)[nH]c2cc(Cl)cc(Cl)c12)c1ccccc1
IC50 (Glutamate NMDA receptor [1]): 224 nM

Structure (SMILES): CN(C)c1cccc(/C(=C\c2c(C(=O)O)[nH]c3cc(Cl)cc(Cl)c23)C(=O)O)c1
IC50 (Glutamate NMDA receptor [1]): 225 nM

Structure (SMILES): COC(=O)Nc1cccc(/C(=C\c2c(C(=O)O)[nH]c3cc(Cl)cc(Cl)c23)C(=O)O)c1
IC50 (Glutamate NMDA receptor [17]): 114 nM
IC50 (Glutamate NMDA receptor [1]): 114 nM
IC50 (Rattus norvegicus [18]): 840 nM
ED50 (Mus musculus [19]): > 64 mg/kg
ED50 (Mus musculus [20]): 8.5 mg/kg
ED50 (Mus musculus [21]): > 64 mg/kg
ED50 (Rattus norvegicus [22]): > 128 mg/kg

Structure (SMILES): N#C/C(=C/c1c(C(=O)O)[nH]c2cc(Cl)cc(Cl)c12)c1ccc(N)cc1
IC50 (Glutamate NMDA receptor [1]): 4660 nM

Structure (SMILES): O=c1[nH]c2cc(Cl)c(Cl)c([N+](=O)[O-])c2[nH]c1=O [LICOSTINEL]
Reduction (Rattus norvegicus [24]): 33% and 24%
Reduction (Rattus norvegicus [25]): 18%
Reduction (Rattus norvegicus [26]): 50%
Reduction (Rattus norvegicus [27]): 28%
IC50 (Glutamate NMDA receptor [17]): 20 nM
IC50 (Rattus norvegicus [18]): 183 nM
ED50 (Mus musculus [19]): 14.7 mg/kg
ED50 (Mus musculus [20]): 3.7 mg/kg
ED50 (Mus musculus [21]): 3.5 mg/kg
ED50 (Rattus norvegicus [22]): 46.3 mg/kg

Structure (SMILES): O=C(O)/C(=C/c1c(C(=O)O)[nH]c2cc(Cl)cc(Cl)c12)c1ccc(F)cc1
IC50 (Glutamate NMDA receptor [1]): 35.5 nM

Structure (SMILES): O=C(O)/C(=C/c1c(C(=O)O)[nH]c2cc(Cl)cc(Cl)c12)c1ccc([N+](=O)[O-])cc1
IC50 (Glutamate NMDA receptor [1]): 21 nM

Structure (SMILES): O=C(O)/C(=C/c1c(C(=O)O)[nH]c2cc(Cl)cc(Cl)c12)c1cccc(NC(=O)c2ccccc2)c1
IC50 (Glutamate NMDA receptor [1]): 512 nM

Structure (SMILES): O=C(O)/C(=C/c1c(C(=O)O)[nH]c2cc(Cl)cc(Cl)c12)c1ccc(C(F)(F)F)cc1
IC50 (Glutamate NMDA receptor [1]): 89 nM

Source: ChEMBL document CHEMBL1142686, “CoMFA, synthesis, and pharmacological evaluation of (E)-3-(2-carboxy-2-arylvinyl)-4,6-dichloro-1H-indole-2-carboxylic acids: 3-[2-(3-aminophenyl)-2-carboxyvinyl]-4,6-dichloro-1H-indole-2-carboxylic acid, a potent selective glycine-site NMDA receptor antagonist” (J Med Chem, 2005)
